Measurements published in ChEMBL document CHEMBL4196179, “Synthesis and Pharmacological Evaluation of Noscapine-Inspired 5-Substituted Tetrahydroisoquinolines as Cytotoxic Agents” (J Med Chem, 2018).
pEC50, pIC50: −log10 of the molar value. Calls of active or inactive are those of the source. The calls are words filed in the database; no cut-off is given here.

Columns and labels:
PANC-1 [1] = experiment: Cell cycle arrest in human PANC1 cells assessed as increase in accumulation at G2/M phase at 10 uM after 18 hrs by Hoechst 33342 staining based FACS analysis relative to control; type: functional
How it was run: (§1)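 Cells seeded 48 h beforehand, treated 18 h with test compounds at 10 µM or vincristine at 100 nM, then trypsinised and stained with Hoechst 33342 for 60 min; FACS read at 450 nm; % G2/M increase calculated relative to 0.1% DMSO vehicle; mean ± SEM of three independent experiments.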

MCF7 [2] = experiment: Cell cycle arrest in human MCF7 cells assessed as increase in accumulation at G2/M phase at 10 uM after 18 hrs by Hoechst 33342 staining based FACS analysis relative to control; type: functional; how it was run: as §1
[3] = Ratio of IC50 for human NCI/ADR-RES cells to IC50 for human MCF7 cells; type: functional
How it was run: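 IC50 in doxorubicin-selected P-gp-expressing NCI/AdrRES cells divided by IC50 in parental MCF-7, each from 6 d MTT viability dose-response curves fitted by non-linear regression.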

NCI/ADR-RES [4] = experiment: Antiproliferative activity against human NCI/ADR-RES cells after 6 days by MTT assay; type: functional, cell-based; conditions: 144 h
How it was run: (§2)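 Cells seeded overnight at 1500/well, then exposed to a range of concentrations for 6 d; viability by MTT (570 nm, background-subtracted, normalised to untreated control = 100%); EC50 from sigmoidal dose-response fit by non-linear least squares; mean ± SEM of at least 8 independent observations. MCF-7 in MEMα + 10% FBS; NCI/AdrRES in DMEM + 10% FCS with periodic 3 µM doxorubicin selection.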

MCF7 [5] = experiment: Antiproliferative activity against human MCF7 cells after 6 days by MTT assay; type: functional, cell-based; conditions: MCF7, 144 h; how it was run: as §2
MCF7 [6] = experiment: Synergistic antiproliferative activity against human MCF7 cells assessed as reduction in cell viability at 1 uM after 6 days in presence of vinblastine by MTT assay; type: functional
Homo sapiens [7] = species: Homo sapiens; experiment: Binding affinity to recombinant P-gp cys-less mutant (unknown origin) in proteoliposomes assessed as increase in ATP hydrolysis rate at 10^-9 to 10^-4 M after 40 mins by colorimetric assay relative to basal control
How it was run: (§3)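 P-gp expressed in High-Five insect cells via recombinant baculovirus, IMAC-purified and reconstituted into proteoliposomes; 0.1-0.5 µg incubated with 2 mM ATP and drug at 10^-9 to 10^-4 M for 40 min at 37 °C; liberated Pi measured colorimetrically; EC50 and extent of stimulation from dose-response fit against drug-free basal activity.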

PANC-1 [8] = experiment: Cell cycle arrest in human PANC1 cells assessed as accumulation at G1 phase at 10 uM after 18 hrs by Hoechst 33342 staining based FACS analysis (reference value: 70.7%); type: functional
[9] = Binding affinity to recombinant P-gp cys-less mutant (unknown origin) in proteoliposomes assessed as increase in ATP hydrolysis rate after 40 mins by colorimetric assay; set-up: species or system Homo sapiens; how it was run: as §3
MCF7 [10] = experiment: Effect on calcein-AM accumulation in human wild type MCF7 cells at 1 uM by fluorescence assay; type: functional, cell-based
How it was run: (§4)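 Cells seeded at 2 × 10^3/well and grown 2 d, washed and placed in HBSS; test compound added at 2X in HBSS with DMSO ≤1% final, then calcein-AM at 1 µM final; intracellular fluorescence followed over time, rate taken as slope from linear regression.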

NCI/ADR-RES [11] = experiment: Inhibition of P-gp in human NCI/ADR-RES cells assessed as rate of calcein-AM accumulation at 1 uM by fluorescence assay; type: cell-based; how it was run: as §4
Homo sapiens [12] = species: Homo sapiens; experiment: Inhibition of P-gp in human NCI/ADR-RES cells assessed as potentiation of vinblastine-induced cytotoxicity by measuring combination index at 0.3 uM compound concentration after 6 days by MTT assay; type: cell-based
MCF7 [13] = experiment: Synergistic antiproliferative activity against human MCF7 cells assessed as reduction in cell viability at 0.3 uM after 6 days in presence of vinblastine by MTT assay; type: functional
PANC-1 [14] = experiment: Cell cycle arrest in human PANC1 cells assessed as accumulation at G2/M phase at 10 uM after 18 hrs by Hoechst 33342 staining based FACS analysis (reference value: 13.7%); type: functional
Sus scrofa [15] = species: Sus scrofa; experiment: Inhibition of pig tubulin polymerization assessed as Vmax of tubulin polymerization at 10 uM after 60 mins turbidimetric analysis (reference value: 27 +/- 2 milliOD/min)
Homo sapiens [16] = species: Homo sapiens; experiment: Inhibition of P-gp in human NCI/ADR-RES cells assessed as potentiation of vinblastine-induced cytotoxicity by measuring combination index at 1 uM compound concentration after 6 days by MTT assay; type: cell-based
PANC-1 [17] = experiment: Cell cycle arrest in human PANC1 cells assessed as accumulation at S phase at 10 uM after 18 hrs by Hoechst 33342 staining based FACS analysis (reference value: 11.1%); type: functional
MCF7 [18] = experiment: Synergistic antiproliferative activity against human MCF7 cells assessed as reduction in cell viability at 0.1 uM after 6 days in presence of vinblastine by MTT assay; type: functional
Homo sapiens [19] = species: Homo sapiens; experiment: Inhibition of P-gp in human NCI/ADR-RES cells assessed as potentiation of vinblastine-induced cytotoxicity by measuring combination index at 0.1 uM compound concentration after 6 days by MTT assay; type: cell-based
MCF7 [20] = experiment: Cytotoxicity against human MCF7 cells assessed as reduction in cell viability after 5 days by cellTiter-blue assay; type: functional, cell-based; conditions: MCF7, 120 h
PC-3 = experiment: Cytotoxicity against human PC3 cells assessed as reduction in cell viability after 5 days by cellTiter-blue assay; type: functional, cell-based; conditions: PC-3, 120 h
MCF7 [21] = experiment: Cell cycle arrest in human MCF7 cells assessed as increase in accumulation at G2/M phase at 100 nM after 18 hrs by Hoechst 33342 staining based FACS analysis relative to control; type: functional; how it was run: as §1
PANC-1 [22] = experiment: Cell cycle arrest in human PANC1 cells assessed as accumulation at S phase at 100 nM after 18 hrs by Hoechst 33342 staining based FACS analysis (reference value: 11.1%); type: functional
PANC-1 [23] = experiment: Cell cycle arrest in human PANC1 cells assessed as accumulation at G1 phase at 100 nM after 18 hrs by Hoechst 33342 staining based FACS analysis (reference value: 70.7%); type: functional
PANC-1 [24] = experiment: Cell cycle arrest in human PANC1 cells assessed as accumulation at G2/M phase at 100 nM after 18 hrs by Hoechst 33342 staining based FACS analysis (reference value: 13.7%); type: functional
PANC-1 [25] = experiment: Cell cycle arrest in human PANC1 cells assessed as increase in accumulation at G2/M phase at 100 nM after 18 hrs by Hoechst 33342 staining based FACS analysis relative to control; type: functional; how it was run: as §1
Sus scrofa [26] = species: Sus scrofa; experiment: Stabilization of pig tubulin assessed as Vmax of tubulin polymerization at 10 uM after 60 mins turbidimetric analysis (reference value: 27 +/- 2 milliOD/min)

Structure (SMILES)	Activity (PANC-1 [1]) [%]	Activity (MCF7 [2]) [%]	further results
CCNC(=O)N1CCc2c(Br)c3c(c(OC)c2C1Cc1cccc(OC)c1OC)OCO3 (configuration not stated)	28	11	–
CCNC(=O)N1CCc2c(Br)c3c(c(OC)c2C1c1cccc(OC)c1OC)OCO3 (configuration not stated)	14	19	–
CCNC(=O)N1CCc2c(Br)c3c(c(OC)c2C1c1ccc(OC)cc1)OCO3 (configuration not stated)	21	18	–
COc1ccc(CC2c3c(c(Br)c4c(c3OC)OCO4)CCN2C)cc1OC (configuration not stated)	0	19	–
COc1cccc(CC2c3c(c(Br)c4c(c3OC)OCO4)CCN2C)c1OC (configuration not stated)	8	32	–
CCNC(=O)N1CCc2c(Br)c3c(c(OC)c2C1Cc1ccc(OC)c(OC)c1)OCO3 (configuration not stated)	-10	12	–
COc1ccc(C2c3c(c(Br)c4c(c3OC)OCO4)CCN2C)cc1OC (configuration not stated)	8	20	–
CCNC(=O)N1CCc2c(Br)c3c(c(OC)c2C1c1ccc(OC)c(OC)c1)OCO3 (configuration not stated)	11	-6	–
CC[C@]1(O)C[C@@H]2CN(CCc3c([nH]c4ccccc34)[C@@](C(=O)OC)(c3cc4c(cc3OC)N(C)[C@H]3[C@@](O)(C(=O)OC)[C@H](OC(C)=O)[C@]5(CC)C=CCN6CC[C@]43[C@@H]65)C2)C1 [VINBLASTINE]	–	–	Ratio IC50 [3]: 267; pIC50 (NCI/ADR-RES [4]): 7.02; pIC50 (MCF7 [5]): 9.44
CCNC(=O)N1CCc2c(Br)c3c(c(OC)c2C1Cc1ccc(OC)cc1)OCO3 (configuration not stated)	175	208	CI (MCF7 [6]): 1.5; fold change (FC) (Homo sapiens [7]): 6.2; Activity (PANC-1 [8]): 53.5%; pIC50 (NCI/ADR-RES [4]): 5.60; pEC50 [9]: 5.62; Activity (MCF7 [10]): inactive; Activity (NCI/ADR-RES [11]): 78 RFU/min; CI (Homo sapiens [12]): 0.57; CI (MCF7 [13]): 1.02; Activity (PANC-1 [14]): 36.8%; Vmax (milli optical density/minute) (Sus scrofa [15]): 20; CI (Homo sapiens [16]): 0.95; pIC50 (MCF7 [5]): 5.57; Activity (PANC-1 [17]): 7.7%; CI (MCF7 [18]): 1.09; CI (Homo sapiens [19]): 0.6
COC(=O)C1=C(C)NC(C)=C(C(=O)OCCN(C)Cc2ccccc2)C1c1cccc([N+](=O)[O-])c1 (configuration not stated) [NICARDIPINE]	–	–	fold change (FC) (Homo sapiens [7]): 13.6; pEC50 [9]: 5.33; Activity (NCI/ADR-RES [11]): 107 RFU/min
COc1ccc(CC2c3c(c(Br)c4c(c3OC)OCO4)CCN2C)cc1 (configuration not stated)	226	180	–
CCNC(=O)N1CCc2c(Br)c3c(c(OC)c2C1Cc1ccccc1)OCO3 (configuration not stated)	-8	1	–
COc1cccc(C2c3c(c(Br)c4c(c3OC)OCO4)CCN2C)c1OC (configuration not stated)	16	29	–
COc1c2c(c(Br)c3c1C(c1ccccc1)N(C)CC3)OCO2 (configuration not stated)	-7	18	–
CCNC(=O)N1CCc2cc3c(c(OC)c2[C@@H]1[C@H]1OC(=O)c2c1ccc(OC)c2OC)OCO3	–	–	pEC50 (MCF7 [20]): 5.44; pEC50 (PC-3): 5.17
COc1cc(C2c3c(c(Br)c4c(c3OC)OCO4)CCN2C)cc(OC)c1OC (configuration not stated)	12	48	–
COc1ccc(C2c3c(c(Br)c4c(c3OC)OCO4)CCN2C)cc1 (configuration not stated)	26	23	–
COc1c2c(c(Br)c3c1C(Cc1ccccc1)N(C)CC3)OCO2 (configuration not stated)	13	9	–
COc1ccc2c(c1OC)CC1c3c(c(Br)c4c(c3OC)OCO4)CCN1C2 (configuration not stated)	9	28	–
COc1cc(CC2c3c(c(Br)c4c(c3OC)OCO4)CCN2C)cc(OC)c1OC (configuration not stated)	-1	-8	–
CC[C@]1(O)C[C@H]2CN(CCc3c([nH]c4ccccc34)[C@@](C(=O)OC)(c3cc4c(cc3OC)N(C=O)[C@H]3[C@@](O)(C(=O)OC)[C@H](OC(C)=O)[C@]5(CC)C=CCN6CC[C@]43[C@@H]65)C2)C1 [VINCRISTINE]	–	–	Activity (MCF7 [21]): 283%; Activity (PANC-1 [22]): 9.7%; Activity (PANC-1 [23]): 21.2%; Activity (PANC-1 [24]): 64.1%; Activity (PANC-1 [25]): 265%
CC(=O)O[C@H]1C(=O)[C@@]2(C)[C@H]([C@H](OC(=O)c3ccccc3)[C@]3(O)C[C@H](OC(=O)[C@H](O)[C@@H](NC(=O)c4ccccc4)c4ccccc4)C(C)=C1C3(C)C)[C@]1(OC(C)=O)CO[C@@H]1C[C@@H]2O	–	–	Vmax (milli optical density/minute) (Sus scrofa [26]): 76
CCNC(=O)N1CCc2c(Br)c3c(c(OC)c2C1Cc1cc(OC)c(OC)c(OC)c1)OCO3 (configuration not stated)	-4	5	–
CCNC(=O)N1CCc2c(Br)c3c(c(OC)c2C1c1cc(OC)c(OC)c(OC)c1)OCO3 (configuration not stated)	2	3	–
CCNC(=O)N1CCc2c(Br)c3c(c(OC)c2C1c1ccccc1)OCO3 (configuration not stated)	-2	6	–
